Laboratory results reported in ChEMBL document CHEMBL4330142, “Eupatoriopicrin Inhibits Pro-inflammatory Functions of Neutrophils via Suppression of IL-8 and TNF-alpha Production and p38 and ERK 1/2 MAP Kinases” (J Nat Prod, 2019).
The source made the active and inactive calls. No cut-off for these calls is given here.

Experiments:
[1] = Anti-inflammatory activity in human PMN assessed as inhibition of fMLP/cytochalasin A-induced CD11b/CD18 expression by measuring CD11b/CD18 expression level at 2.5 uM preincubated for 30 mins followed by fMLP/cytochalasin A addition and measured after 30 mins by flow cytometry relative to control; type: functional; design: scale not given: the % may be the effect or the level left
Method in brief: (§1)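 Neutrophils preincubated with compound before stimulation with cytochalasin A combined with f-MLP; surface CD11b expression read by flow cytometry. Compounds from 10 mM DMSO stock diluted in buffer or RPMI 1640. Mean ± SEM of three experiments on neutrophils from independent donors, Dunnett's post hoc test versus stimulated control.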

[2] = Anti-inflammatory activity in human PMN assessed as inhibition of fMLP/cytochalasin A-induced CD11b/CD18 expression by measuring CD11b/CD18 expression level at 50 uM preincubated for 30 mins followed by fMLP/cytochalasin A addition and measured after 30 mins by flow cytometry relative to control; type: functional; design: scale not given: the % may be the effect or the level left; method in brief: as §1
[3] = tested on: Neutrophil; test: Inhibition of LPS-induced delay of apoptosis in human neutrophils assessed as viable cells at 2.5 uM preincubated for 1 hr followed by LPS stimulation and measured after 24 hrs by Annexin V-FITC/propidium iodide staining based flow cytometry (reference value: 75.4 +/- 1.1%); type: functional; details: read-out: Activity
[4] = tested on: Neutrophil; test: Inhibition of LPS-induced delay of apoptosis in human neutrophils assessed as early apoptotic cells at 2.5 uM preincubated for 1 hr followed by LPS stimulation and measured after 24 hrs by Annexin V-FITC/propidium iodide staining based flow cytometry (reference value: 13 +/- 1.9%); type: functional; design: scale not given: the % may be the effect or the level left
[5] = tested on: Neutrophil; test: Inhibition of LPS-induced delay of apoptosis in human neutrophils assessed as late apoptotic cells at 2.5 uM preincubated for 1 hr followed by LPS stimulation and measured after 24 hrs by Annexin V-FITC/propidium iodide staining based flow cytometry (reference value: 9.5 +/- 1.8%); type: functional; design: scale not given: the % may be the effect or the level left
[6] = tested on: Neutrophil; test: Inhibition of LPS-induced delay of apoptosis in human neutrophils assessed as necrotic cells at 2.5 uM preincubated for 1 hr followed by LPS stimulation and measured after 24 hrs by Annexin V-FITC/propidium iodide staining based flow cytometry (reference value: 2.1 +/- 0.4%); type: functional; design: scale not given: the % may be the effect or the level left
[7] = tested on: Neutrophil; test: Inhibition of LPS-stimulated IL-8 production in human neutrophils at 2.5 uM after 24 hrs by ELISA; type: functional, cell-based
[8] = tested on: Neutrophil; test: Inhibition of LPS-stimulated TNFalpha production in human neutrophils at 2.5 uM after 24 hrs by ELISA; type: functional, cell-based
Method in brief: (§2)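 Human neutrophils were preincubated with compound, then LPS-stimulated. TNF-α in the culture medium was measured by ELISA 24 h after LPS. Three separate experiments used neutrophils from independent donors, each assayed in duplicate; mean ± SEM; Dunnett's test versus the stimulated control.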

[9] = tested on: Neutrophil; test: Inhibition of LPS-stimulated TNFalpha production in human neutrophils at 50 uM after 24 hrs by ELISA; type: functional, cell-based; method in brief: as §2
[10] = tested on: Neutrophil; test: Inhibition of fMLP/cytochalasin A-stimulated elastase release in human neutrophils assessed as elastase level at 50 uM preincubated for 15 mins followed by fMLP/cytochalasin A stimulation and measured after 15 mins by SAAVNA substrate based spectrophotometric method (reference value: 100%); design: scale not given: the % may be the effect or the level left
[11] = species: Homo sapiens; test: Anti-inflammatory activity in human PMN assessed as inhibition of fMLP/cytochalasin A-induced CD11b/CD18 expression at 2.5 uM preincubated for 30 mins followed by fMLP/cytochalasin A addition and measured after 30 mins by flow cytometry; type: functional
Method in brief: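 Freshly isolated human PMNs were preincubated with compound, then stimulated with cytochalasin A plus f-MLP. Surface CD11b was read by FACS relative to the stimulated control. Three separate experiments used neutrophils from independent donors; mean ± SEM. Compounds came from 10 mM DMSO stocks diluted in Ca2+-free HBSS/PBS pH 7.4 or RPMI 1640.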

Row | Compound | Activity [1] [%] | Activity [2] [%] | viability at 2.5 µM [3] [%] | Activity [4] [%] | Activity [5] [%] | Activity [6] [%] | inhibition [7] | inhibition [8] | inhibition [9] | Activity [10] [%] | inhibition [11]
1 | CC[C@H]1OC(=O)[C@H](C)[C@@H](O[C@H]2C[C@@](C)(OC)[C@@H](O)[C@H](C)O2)[C@H](C)[C@@H](O[C@@H]2O[C@H](C)C[C@H](N(C)C)[C@H]2O)[C@](C)(OC)C[C@@H](C)C(=O)[C@H](C)[C@@H](O)[C@]1(C)O [CLARITHROMYCIN] | 67.7 | 31.5 | 49.8 | 33.7 | 13.3 | 1.1 | Active | inactive | Active | 39 | 
2 | O=c1c(O)c(-c2ccc(O)c(O)c2)oc2cc(O)cc(O)c12 [QUERCETIN] |  |  | 58.8 | 27 | 15.4 | 1 |  | inactive | Active | 26.6 | inactive
